Assay results gathered from unrelated publications.
Lines come from different studies, so protocols differ.
Read-out: enzyme activity
Mode: inhibitor
ABL1 T315I: Tyrosine-protein kinase ABL1 (ABL1, Homo sapiens, UniProt P00519, T315I)
ABL1: Tyrosine-protein kinase ABL1 (ABL1, Homo sapiens, UniProt P00519)
ABL1 Y253F: Tyrosine-protein kinase ABL1 (ABL1, Homo sapiens, UniProt P00519, Y253F)

Structure (SMILES)	target	method	concentration	inhibition
O=C(CSc1nc2nccnc2c(=O)n1CCc1ccccc1)Nc1nccs1	ABL1 T315I	–	10 µM	2%
CNc1cccc2cc(C(=O)Nc3ccc(C(=O)O)cc3)c(=O)[nH]c12	ABL1	–	10 µM	1.8%
CS(=O)(=O)Nc1cccc(-c2csc(NC(=O)CSc3nc4nccnc4c(=O)n3CCc3ccccc3)n2)c1	ABL1	–	10 µM	2%
COc1cc2ncnc(Nc3ccc(Oc4ccccc4)cc3C)c2cc1OC	ABL1 T315I	–	1 µM	5%
CC/C(=N\NC(=O)NCc1cccc(O)c1)c1ccc(O)c(C)c1O	ABL1 T315I	–	0.1 µM	-1.5%
COc1cc(-c2cc(-c3ccc(N4CCNCC4)cc3)cnc2N)cc(OC)c1OC	Tyrosine-protein kinase ABL1 (ABL1, Homo sapiens, UniProt P00519, Q252H)	–	1 µM	96%
CNC(=O)c1cc2c(Oc3ccc(NC(=O)C4(C(=O)Nc5ccc(F)cc5)CC4)cc3)ccnc2cc1OC	ABL1 Y253F	radiometric	1 µM	78%
COc1cc2ncnc(Nc3ccc(Oc4ccccc4)c(C)c3C)c2cc1OC	ABL1 Y253F	–	1 µM	2%
CN(C)C1CCN(CC#Cc2nn(C3CCCC3)c3nc(NCc4ccccc4)ncc23)C1 (stereo not drawn)	ABL1	FRET	10 µM	31%
